The test system of assay [1] is Rattus norvegicus. The assay can be described thus: Inhibition of rat adjuvant induced polyarthritis (AIP) at the dose of 5 mg/kg in the injected paw. Format: functional. The method in brief: (§1)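 Rat adjuvant arthritis induced by M. tuberculosis in mineral oil into the left hindpaw on day 0. Dosed sc once daily for 28 days in sterile saline adjusted to pH 7.0. Change in paw volume of the injected and noninjected hindpaws measured on day 28 by mercury-displacement plethysmography, giving % inhibition versus the sc vehicle arthritic control.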

In assay [2] the test system is Rattus norvegicus. The assay can be described thus: Inhibition of adjuvant-induced polyarthritis (AIP) in rats at the dose of 5 mg/kg in the non-injected paw.
For assay [3], the system named is Mus musculus. As to the kind of experiment: Inhibition of antigen-induced polyarthritis (AIP) in mice at the dose of 5 mg/kg. The assay is classed as functional. The method in brief: (§2)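 Murine antigen-induced arthritis: mice immunized with mBSA (with M. tuberculosis), boosted at 7 days, and challenged 14 days later with 200 μg mBSA in saline into the left rear stifle joint. Dosed sc (scruff; saline vehicle, pH 7.0) 5 of 7 days from day 0 to 28. H&E sagittal joint sections scored 1–5 each for inflammation, pannus, and cartilage/bone erosion, summed to a global score (max 20). One-way ANOVA versus vehicle.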

For assay [4], the system named is Mus musculus. As to the kind of experiment: Inhibition of antigen-induced polyarthritis (AIP) in mice at the dose of 30 mg/kg. The assay is classed as functional. The method in brief: as §2
Assay [5] has as its system Rattus norvegicus. As to the kind of experiment: Inhibition of rat adjuvant induced polyarthritis (AIP) at the dose of 30 mg/kg in the injected paw. Format: functional. The method in brief:
as §1

The test system of assay [6] is Rattus norvegicus. As to the kind of experiment: Inhibition of rat adjuvant induced polyarthritis (AIP) at the dose of 15 mg/kg in the non-injected paw. Format: functional. The method in brief:
as §1

Assay [7] has as its system Rattus norvegicus. The assay can be described thus: Inhibition of adjuvant-induced polyarthritis (AIP) in rats at the dose of 10 mg/kg in the non-injected paw.
The subject of assay [8] is Mus musculus. As to the kind of experiment: Inhibition of delayed type hypersensitivity granuloma results at 100 mg/kg in dry weight. Format: functional. The method in brief:
(§3)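 Groups of 10 female CF-1 mice (25 g) were sensitised sc over the inguinal lymph node with mBSA emulsion in Freund's incomplete adjuvant plus dextran. Two mBSA-soaked hydroxyapatite disks were implanted per mouse. Sc dosing ran daily from implantation to day 9, then granulomas were excised for wet and dry weights. Student's paired t test.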

The test system of assay [9] is Rattus norvegicus. As to the kind of experiment: Inhibition of rat adjuvant induced polyarthritis (AIP) at the dose of 15 mg/kg in the injected paw. The assay is classed as functional. The method in brief: as §1
Assay [10] has as its system Mus musculus. The assay can be described thus: Inhibition of antigen-induced polyarthritis (AIP) in mice at the dose of 50 mg/kg. Format: functional. Summed up:
as §2

Assay [11] concerns Rattus norvegicus. As to the kind of experiment: Inhibition of rat adjuvant induced polyarthritis (AIP) at the dose of 10 mg/kg in the injected paw. The assay is classed as functional. The method in brief: as §1
The test system of assay [12] is Mus musculus. As to the kind of experiment: Inhibition of antigen-induced polyarthritis (AIP) in mice at the dose of 100 mg/kg. Format: functional. Summed up:
as §2

Assay [13] has as its system Mus musculus. As to the kind of experiment: Inhibition of antigen-induced polyarthritis (AIP) in mice at the dose of 15 mg/kg. Format: functional. The method in brief: as §2
In assay [14] the test system is Mus musculus. As to the kind of experiment: Inhibition of delayed type hypersensitivity granuloma results at 100 mg/kg in wet weight. Format: functional. Summed up: as §3
The test system of assay [15] is Rattus norvegicus. The assay can be described thus: Inhibition of rat adjuvant induced polyarthritis (AIP) at the dose of 30 mg/kg in the non-injected paw. The assay is classed as functional. The method in brief: as §1
Assay [16] deals with Mus musculus. The assay can be described thus: Inhibition of antigen-induced polyarthritis (AIP) in mice at the dose of 200 mg/kg. Format: functional. Summed up: as §2

This note sets out measurements from ChEMBL document CHEMBL1126664, “Pyrazoline bisphosphonate esters as novel antiinflammatory and antiarthritic agents” (1993).

The term inhibition in vivo denotes how much of the control response was suppressed.

In the case of `O=P(O)(O)C(Cl)(Cl)P(=O)(O)O` [CLODRONIC ACID], the inhibition in vivo at 5 mg/kg with Rattus norvegicus [1] came out at 21%; with Rattus norvegicus [2], 51%; in the assay on Mus musculus [3], 4%. Moreover, the inhibition in vivo at 30 mg/kg in the assay on Mus musculus [4] was 46%; with Rattus norvegicus [5], 36%; with Rattus norvegicus [15], 54%. The inhibition in vivo at 15 mg/kg came out at 70% in the assay with Rattus norvegicus [6], 33% with Rattus norvegicus [9] and 46% in the assay on Mus musculus [13]. Also, the inhibition in vivo at 10 mg/kg in the assay with Rattus norvegicus [7] was 61%; in the assay on Rattus norvegicus [11] it was 38%. The inhibition in vivo at 100 mg/kg in the assay on Mus musculus [8] stood at 47%; with Mus musculus [12], 51%; in the assay on Mus musculus [14] it was 45%. Further, in the assay with Mus musculus [10], at 50 mg/kg the inhibition in vivo was 46%. Further, in the assay on Mus musculus [16], the inhibition in vivo at 200 mg/kg stood at 52%.
